IC50 and Activity data for 28 compounds are collected here from ChEMBL document CHEMBL4033629, “Synthesis, biological evaluation and molecular modeling of 2-Hydroxyisoquinoline-1,3-dione analogues as inhibitors of HIV reverse transcriptase associated ribonuclease H and polymerase” (Eur J Med Chem, 2017).

Active and inactive are the calls of the source. No cut-off for these calls is given here. Bounds are passed on as bounds.

The nature of experiment [1]: Inhibition of full length HIV reverse transcriptase polymerase activity. Also on record: species or system Human immunodeficiency virus. A digest of the protocol:
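RT was pre-incubated with primer-template duplex before compound was tested. The IC50 is the concentration giving 50% inhibition. It is reported as mean ± SD from three independent experiments for some analogues, and as the mean of two independent experiments for others.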

Experiment [2] in a line: Inhibition of full length HIV RT-RNase H activity using 18-nucleotide 3'-fluorescein-labeled RNA/5'-dabsyl-labeled DNA hybrid as substrate. Also on record: species or system Human immunodeficiency virus. A digest of the protocol: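 Duplex substrate reports random internal RNA cleavage. A known RNase H inhibitor served as positive control. IC50 is the concentration giving 50% inhibition, reported as the mean of two or three independent experiments.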

In experiment [3] the test system is Human immunodeficiency virus 1. In words: Antiviral activity against HIV1 3B infected in human CEM-SS cells assessed as inhibition of viral-induced cytopathic effect at 10 uM by colorimetric method. The experiment is classed as functional, cell-based. A digest of the protocol: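 CEM-SS cells were mixed with HIV-1 IIIB and test compound at 10 µM and incubated 6 days. Virus was pre-titered so that virus control wells lost 70 to 95% of cell viability. Each plate had cell-only, virus, compound toxicity and compound colorimetric control wells. Protection from virus-induced cytopathic effect was read colorimetrically.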
In general terms: Damage to the host cells serves as the signal in cytopathic effect assays.

In the case of `O=C(Cc1ccccc1)Nc1ccc2c(c1)CC(=O)N(O)C2=O`, the IC50 in experiment [1] stood at 1400 nM; in experiment [2], 200 nM. Also, the result in experiment [3] was inactive.

Take `O=C1Cc2c(Cc3ccc(Br)cc3)cccc2C(=O)N1O`: the IC50 is 1400 nM in experiment [1] and 600 nM in experiment [2]. In addition, the outcome in experiment [3] was inactive.

Regarding `O=C1Cc2cc(-c3ccc(F)c(F)c3)ccc2C(=O)N1O`, the IC50 worked out at 2100 nM in experiment [1] and 1300 nM in experiment [2]. Moreover, the outcome in experiment [3] was inactive.

Regarding `COc1cc2c(cc1-c1ccco1)CC(=O)N(O)C2=O`, the concentration for half-maximal inhibition (IC50) in experiment [1] came out at 6200 nM; in experiment [2] it was 1600 nM. In addition, in experiment [3], the result was inactive.

Consider `COc1cc2c(cc1-c1ccc(F)cc1F)CC(=O)N(O)C2=O`, for which the IC50 was 2900 nM in experiment [1] and 1600 nM in experiment [2]. Also, in experiment [3], the outcome was inactive.

Take `O=C1Cc2ccc(I)cc2C(=O)N1O`: the IC50 was found to be 1900 nM in experiment [1] and 1400 nM in experiment [2]. For the same compound, in experiment [3], the outcome was inactive.

For `O=C1Cc2cc(-c3cccc4c3sc3ccccc34)ccc2C(=O)N1O`, the IC50 in experiment [1] was found to be 1600 nM; in experiment [2], 1800 nM. Besides, the outcome in experiment [3] was inactive.

As for `O=C1Cc2ccc(-c3ccco3)cc2C(=O)N1O`, the half-inhibitory concentration (IC50) came to 1300 nM in experiment [1] and 1200 nM in experiment [2]. The result in experiment [3] was inactive.

In the case of `O=C1Cc2c(cccc2-c2ccco2)C(=O)N1O`, the IC50 in experiment [1] is 2100 nM; in experiment [2], 2000 nM. In addition, the outcome in experiment [3] was inactive.

On to `O=C1Cc2c(Cc3ccc(F)cc3F)cccc2C(=O)N1O`, for which the IC50 in experiment [1] was 9300 nM; in experiment [2] it was 820 nM. For the same compound, in experiment [3], the outcome was inactive.

Consider `O=C1Cc2cc(-c3ccco3)ccc2C(=O)N1O`, for which the results for the IC50 in experiment [1] and in experiment [2] were 1500 nM and 1100 nM, respectively. In addition, the result in experiment [3] was inactive.

As to `COc1cc2c(cc1-c1ccccc1)CC(=O)N(O)C2=O`, the IC50 in experiment [1] is 8100 nM; in experiment [2], 1300 nM. Also, in experiment [3], the outcome was inactive.

Regarding `O=C1Cc2ccc(-c3cccs3)cc2C(=O)N1O`, the IC50 in experiment [1] worked out at 2500 nM; in experiment [2], 1700 nM. For the same compound, the result in experiment [3] was inactive.

Take `O=C1Cc2cc(-c3csc4ccccc34)ccc2C(=O)N1O`: the IC50 in experiment [1] was 1300 nM; in experiment [2], 1100 nM. Also, the result in experiment [3] was inactive.

As to `O=C1Cc2cc(-c3cc4ccccc4o3)ccc2C(=O)N1O`, the results for the half-maximal inhibitory concentration (IC50) in experiment [1] and in experiment [2] were 1500 nM and 1100 nM, respectively. In experiment [3], the outcome was inactive.

Take `O=C(Nc1ccc2c(c1)CC(=O)N(O)C2=O)c1ccc(F)cc1`: the 50% inhibitory concentration (IC50) in experiment [1] was determined as 800 nM; in experiment [2] it was 200 nM. Further, the result in experiment [3] was inactive.

As for `O=C1Cc2cc(-c3cccs3)ccc2C(=O)N1O`, the concentration for half-maximal inhibition (IC50) in experiment [1] and in experiment [2] was 1700 nM throughout. Besides, in experiment [3], the outcome was inactive.

Regarding `COc1cc2c(cc1-c1ccc(F)cc1)CC(=O)N(O)C2=O`, the IC50 in experiment [1] worked out at 3700 nM; in experiment [2], 1400 nM. In addition, the outcome in experiment [3] was inactive.

`O=C(Cc1ccc(F)cc1)Nc1ccc2c(c1)CC(=O)N(O)C2=O`: the IC50 in experiment [1] is 1700 nM; in experiment [2], 300 nM. Further, the result in experiment [3] was inactive.

With `O=C(Nc1ccc2c(c1)CC(=O)N(O)C2=O)c1ccccc1`, the IC50 amounted to 400 nM in experiment [1] and 200 nM in experiment [2]. For the same compound, the result in experiment [3] was inactive.

Regarding `Cc1ccc(Cc2cccc3c2CC(=O)N(O)C3=O)cc1`, the half-maximal inhibitory concentration (IC50) in experiment [1] amounted to 8000 nM; in experiment [2], 1000 nM. The outcome in experiment [3] was inactive.

Consider `O=C1Cc2cc(-c3ccc4c(c3)OCO4)ccc2C(=O)N1O`, for which the IC50 is 1700 nM in experiment [1] and 1200 nM in experiment [2]. Further, the result in experiment [3] was inactive.

With `O=C1Cc2c(cccc2-c2ccc(F)cc2F)C(=O)N1O`, the IC50 in experiment [1] came out at 25000 nM; in experiment [2], 1500 nM. In addition, in experiment [3], the result was inactive.

Turning to `O=C1Cc2cc(-c3ccoc3)ccc2C(=O)N1O`, the IC50 in experiment [1] is 2000 nM; in experiment [2], 1400 nM. In experiment [3], the outcome was inactive.

On to `O=C1Cc2ccc(-c3ccc(F)c(F)c3)cc2C(=O)N1O`, for which the IC50 came out at 2800 nM in experiment [1] and 2000 nM in experiment [2]. Further, in experiment [3], the result was inactive.

Consider `O=C1Cc2c(cccc2-c2ccccc2)C(=O)N1O`, for which the IC50 in experiment [1] is over 25000 nM; in experiment [2] it was 1400 nM. Moreover, in experiment [3], the outcome was inactive.

Turning to `O=C1Cc2ccc(-c3cc4ccccc4o3)cc2C(=O)N1O`, the results for the IC50 in experiment [1] and in experiment [2] were 1600 nM and 900 nM, respectively. Further, in experiment [3], the outcome was inactive.

For `O=C1Cc2c(Cc3ccc(C(F)(F)F)cc3)cccc2C(=O)N1O`, the IC50 in experiment [1] was 7400 nM; in experiment [2], 830 nM. For the same compound, the result in experiment [3] was inactive.

By IC50 is commonly meant the midpoint of a concentration-inhibition curve. A high value points to lower potency.
